The results in this text go back to ChEMBL document CHEMBL1158074, “Cytotoxic constituents from the formosan soft coral Clavularia inflata var. luzoniana” (J Nat Prod, 2006).

One assay concerns P388. Nature of the assay: Cytotoxicity against mouse P388 cells. In kind it is functional. The note with it: for EC50: read-out: ED50 (the source's name). In outline:
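P-388 mouse lymphocytic leukemia cells were provided by an academic laboratory at the University of Illinois at Chicago. Activity is expressed as an ED50.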

Another assay concerns HT-29. The assay can be described thus: Cytotoxicity against human HT 29 cells. In kind it is functional, cell-based. Summed up:
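HT-29 human colon adenocarcinoma cells were obtained from the American Type Culture Collection. The value is reported as an ED50.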

In brackets after ≈: the same amount, converted by molar mass. Activity calls are given as the source filed them. The rule behind the calls is not given here.

As for `C=C1CC/C=C(\C)C/C=C2/[C@H](C(C)C)CC[C@@]2(C)C[C@@H]1O`, in the assay on P388, the EC50 was 3.6 mg/L (≈ 12.5 µM). The result in the assay with HT-29 was inactive.

As to `C=C1[C@@H]2[C@@H](OC(C)=O)OC=C([C@H](OC(C)=O)[C@@H](C=C(C)C)OC(C)=O)[C@H]2CC/C(C)=C/[C@H](OC(=O)c2ccccc2)[C@H]1O`, the EC50 with P388 is 0.5 mg/L (≈ 0.838 µM); in the assay with HT-29 (read-out: ED50 (the source's name)), 1.2 mg/L (≈ 2.01 µM).

On to `C=C1CC[C@H]2[C@@H]([C@@H]3[C@@H]1C[C@@H](O)[C@@]3(C)O)C2(C)C`, for which the outcome in the assay on P388 and in the assay on HT-29 was inactive.

Take `C=C1CC/C=C(\C)C/C=C2/[C@H](C(C)C)CC[C@@]2(C)CC1=O`: the EC50 with P388 stood at 0.6 mg/L (≈ 2.09 µM); in the assay with HT-29 (read-out: EC50) it was 2.8 mg/L (≈ 9.77 µM).

In the case of `CC(=O)C(O)C[C@@H]1[C@@H]([C@@H]2[C@H]3CC[C@@]23C)C1(C)C` (stereo partly specified), the result with P388 and in the assay on HT-29 was inactive.

`C=C1CC/C=C(\C)C/C=C2/[C@H](C(C)C)[C@@H](O)C[C@@]2(C)CC1=O`: the EC50 with P388 was 1.5 mg/L (≈ 4.96 µM). Also, the outcome in the assay with HT-29 was inactive.

Take `C=C1CC[C@H]2[C@@H]([C@H]3C(C)=CC[C@@]13OO)C2(C)C`: the outcome in the assay on P388 and in the assay on HT-29 was inactive.

Regarding `CC1(C)[C@@H]2[C@@H]3[C@H](C[C@@H](O)[C@@]3(C)O)[C@@](C)(O)CC[C@@H]21`, the result with P388 and in the assay on HT-29 was inactive.
